Screening results: PubChem, Broad Institute
Not all results are given here.
PGC1a acetyl up: raises PGC1a acetylation signal in U2OS cells. U2OS PGC1a acetylation AlphaScreen, overnight. activation, % at 15.6 µM. 350,000 compounds, 0.21% hits;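 active means every replicate reaching activation of at least 50%, whatever the mean replicate activation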;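 further: hits raise the AlphaScreen acetylation signal above neutral controls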
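Incubation: overnight compound treatment, 37 °C. System: U2OS cells transduced with flag-tagged PGC1a and GCN5 acetyltransferase. Detection: AlphaScreen lysate read. Compound: single-point compound dosing.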
G6PC hep suppr: hepatocyte G6PC expression change via PGC-1a acetylation activation | shares compounds with PGC1a acetyl up | 240 tested, under 10 active | primary mouse hepatocytes, G6PC mRNA qPCR, forskolin | G6PC suppression (normalized activity, % of positive control; higher = more suppression), % at 26 µM | AID 743463;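 active means dose curves showing G6PC suppression whose half-maximal dose is at most twice the top valid dose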;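 further: G6PC expression relative to GAPDH housekeeping gene as delta delta Ct; 0% = median of neutral control wells and 100% = median of positive control wells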
PCK1 hep suppr: hepatocyte PCK1 expression change via PGC-1a acetylation activation | shares compounds with PGC1a acetyl up | primary mouse hepatocytes, PCK1 mRNA qPCR, forskolin-stimulated | AID 743465 | 230 tested, under 10 active | PCK1 expression decrease, unspecified at 26 µM;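 active means compounds lowering PCK1 expression whose fitted half-maximal concentration is at most twice the top tested dose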;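 further: values are delta delta Ct of PCK1 relative to GAPDH; higher delta delta Ct means lower PCK1 expression so positive values indicate hits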
PGC1a hep suppr: hepatocyte PGC-1a expression change via PGC-1a acetylation activation; shares compounds with PGC1a acetyl up; primary mouse hepatocytes, PGC-1a mRNA qPCR, forskolin; top dose 26 µM; max activity (PGC-1a expression decrease), %; 240 tested, under 10 active; AID 743467;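 active means compound lowering PGC-1a expression with fitted half-maximal concentration at most twice its top tested dose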;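 further: 0% = neutral control wells median and 100% = positive control wells median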
* = called active by the depositor.

`C[C@@H]1O[C@@H](O[C@@H]2C=C3CCC4C(CC[C@]5(C)[C@@H](c6ccc(=O)oc6)CC[C@]45O)[C@@]3(C)CC2)[C@H](O)[C@H](O)[C@H]1O` (some centres not stated) gave PGC1a acetyl up -60.1.
O=C1NCN(c2ccccc2)C12CCN(C(c1cc3ccccc3o1)c1nnnn1C1CCCCC1)CC2 (configuration not stated) was read as PGC1a acetyl up 83.6*.
O=c1[nH]c(=S)n(Cc2ccco2)c(O)c1C=NCc1cccs1 was read as PGC1a acetyl up -41.2.
For Cc1cccc(C)c1-n1nnnc1C(c1cccs1)N1CCC(n2c(=O)[nH]c3ccccc32)CC1 (configuration not stated) the results were PGC1a acetyl up inconclusive, G6PC hep suppr 401.5, PCK1 hep suppr 251 and PGC1a hep suppr 377.3.
CC(C)(C)n1nnnc1C(CCc1ccccc1)N1CCC2(CC1)C(=O)NCN2c1ccccc1 (configuration not stated) was read as PGC1a acetyl up 71.5*.
Screening CC(=O)OC[C@]12CCC(C)=C[C@H]1O[C@@H]1[C@H](O)[C@@H](OC(C)=O)[C@@]2(C)[C@]12CO2 returned PGC1a acetyl up -85.5.
Screening CC(=O)OC1CC(OC2C(O)CC(OC3C(O)CC(OC4CCC5(C)C(CCC6C5CCC5(C)C(C7=CC(=O)OC7)CCC65O)C4)OC3C)OC2C)OC(C)C1OC1OC(CO)C(O)C(O)C1O (configuration not stated) returned PGC1a acetyl up -55.7.
Screening CC1=CC2OC3CC4OC(=O)C=CC=CC(C(C)O)OCC(O)C5(C)OC5C(=O)OCC2(CC1O)C4(C)C31CO1 (configuration not stated) returned PGC1a acetyl up -87.1.
`CC(=O)OC1CC2OC3C=C(C)CCC3(C)C1(C)C21CO1` (configuration not stated) gave PGC1a acetyl up -87.2.
Screening Cc1ccc(C[n+]2c(-c3ccc(C)cc3)cc(-c3ccc(C)cc3)cc2-c2ccc(C)cc2)cc1 returned PGC1a acetyl up -67.2.
`C=C1C(=O)OC2CC(C)C3C=CC(=O)C3(C)C(O)C12` (configuration not stated) gave PGC1a acetyl up -42.3.
CN1CCN(c2ccc([N+](=O)[O-])c3no[n+]([O-])c23)CC1 was read as PGC1a acetyl up -63.5.
C1=NCCc2c1[nH]c1ccccc21 was read as PGC1a acetyl up 155.7*.
Screening C[C@@H]1CN([C@H](C)CO)C(=O)c2c(c3ccccc3n2C)-c2ccccc2CO[C@@H]1CN(C)C(=O)Oc1ccccc1 returned PGC1a acetyl up 264.7*.
Screening CN1CCN(Cc2cc(C(C)(C)C)c(O)c(C(C)(C)C)c2)CC1 returned PGC1a acetyl up 130.4*.
Screening CCn1nc(-c2cccs2)nc2c(=O)n(C)c(=O)nc1-2 returned PGC1a acetyl up -40.3.
For CC(=O)c1c(C)n(C2CCCCC2)c2ccc(O)cc12 the results were PGC1a acetyl up -55.3.
Screening CC1=CC2OC3CC4OC(=O)C=CC=CC(=O)OCCC(C)C(O)C(=O)OCC2(CC1)C4(C)C31CO1 (configuration not stated) returned PGC1a acetyl up -77.4.
For CC1=C(C/C(C)=C/c2ccccc2)/C(=C/CO)[C@@H]2OC(=O)O[C@]2(C)C12CC2 the results were PGC1a acetyl up -43.1.
CC(=O)OC(C)(C)/C=C/C(=O)C(C)(O)C1C(O)CC2(C)C3CC=C4C(CC(O)C(=O)C4(C)C)C3(C)C(=O)CC12C (configuration not stated) was read as PGC1a acetyl up -70.3.
`Oc1ccc2c3c1O[C@H]1[C@@H](O)CC[C@@]4(O)[C@@H](C2)N(CC2CCC2)CC[C@]314` gave PGC1a acetyl up -56.7.
`Cc1ccc2c(c1)CC1(CN2C)C(=O)NC(=O)N(C(C)C)C1=O` (configuration not stated) gave PGC1a acetyl up 50.8*.
For CC(=O)O[C@H]1C[C@@H]2OC3C=C(C)CCC3(C)[C@@]1(C)[C@@]21CO1 (some centres not stated) the results were PGC1a acetyl up -83.8.
Screening COc1ccc(Oc2cc(NC(=O)c3nn(C)cc3[N+](=O)[O-])cc([N+](=O)[O-])c2)cc1 returned PGC1a acetyl up -78.1.
Screening CC(O)C1C=CC=CC(=O)OC2CC3OC4C5OC5(C)C(O)CC4(COC(=O)C(O)C(C)CCO1)C2(C)C31CO1 (configuration not stated) returned PGC1a acetyl up -86.9.
`C[C@@H]1C[C@@H]([C@H](O)CC2CC(=O)NC(=O)C2)C(=O)[C@@H](C)C1` gave PGC1a acetyl up -72.7.
For C[C@H]1CCC/C=C/[C@@H]2C[C@H](O)C[C@H]2[C@H](O)/C=C/C(=O)O1 the results were PGC1a acetyl up -68.7.
Screening CCC1(OC(=O)CN)C(=O)OCc2c1cc1n(c2=O)Cc2cc3ccccc3nc2-1 (configuration not stated) returned PGC1a acetyl up -42.8.
Screening CC1CCCN(CC(=O)N2CCCc3ccccc32)C1 (configuration not stated) returned PGC1a acetyl up -43.3.
`COc1ccc(-n2nnnc2C(CCc2ccccc2)N2CCC(n3c(=O)[nH]c4ccccc43)CC2)cc1` (configuration not stated) gave PGC1a acetyl up -55.0.
